Laboratory results published in ChEMBL document CHEMBL1800059, “Spiroindane based amides as potent and selective MC4R agonists for the treatment of obesity” (Bioorg Med Chem Lett, 2010).
Activity calls are given as the source filed them. No cut-off for these calls is given here.

Columns and labels:
Melanocortin receptor 3 = Melanocortin receptor 3 (Mus musculus, UniProt P33033); experiment: Agonist activity at mouse MC3 receptor; assay type: functional
Mus musculus [1] = experiment: Antiobesity activity in wild type diet-induced obese mouse model assessed as reduction in food intake at 10 mg/kg, po; assay type: functional, organism-based; parameters: dose 10 mg/kg
How it was run: (§1)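 Wild-type and MC4R/3R knockout mice received a single oral dose of 10 mg/kg, with a vehicle-dosed group for each genotype. Food intake and body weight change were measured against vehicle.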

Mus musculus [2] = experiment: Antiobesity activity in MC4R/3R knockout diet-induced obese mouse model assessed as reduction in food intake at 10 mg/kg, po; assay type: functional, organism-based; parameters: dose 10 mg/kg; how it was run: as §1
Melanocortin receptor 4 [3] = biological target: T1, Melanocortin receptor 4 (Homo sapiens, UniProt P32245); experiment: Agonist activity at human MC4R expressed in CHO cells assessed as increase of alpha-MSH-stimulated cAMP release pretreated for 10 mins before alpha-MSH challenge measured after 40 mins; assay type: functional, cell-based
T1 sequence (P32245 whole entry): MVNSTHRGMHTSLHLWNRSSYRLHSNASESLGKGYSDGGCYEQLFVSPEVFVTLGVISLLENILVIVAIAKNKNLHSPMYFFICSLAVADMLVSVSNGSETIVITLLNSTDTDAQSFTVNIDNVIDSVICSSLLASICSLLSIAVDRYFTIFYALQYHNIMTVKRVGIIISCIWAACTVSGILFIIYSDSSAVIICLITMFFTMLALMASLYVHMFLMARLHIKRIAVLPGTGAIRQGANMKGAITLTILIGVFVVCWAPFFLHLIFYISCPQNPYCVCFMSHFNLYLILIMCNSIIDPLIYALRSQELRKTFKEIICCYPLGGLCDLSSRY
How it was run: (§2)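 Each value is the mean of at least three repeat measurements. Functional read-outs give EC50 with % maximal activation.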

[4] = Agonist activity at human MC1bR expressed in CHO cells assessed as increase of alpha-MSH-stimulated cAMP release pretreated for 10 mins before alpha-MSH challenge measured after 40 mins relative to alpha-MSH; assay type: functional; how it was run: as §2
Rattus norvegicus [5] = experiment: Antiobesity activity in wild type 14 days diet-induced obese rat model assessed as reduction in body weight at 6 mg/kg, po BID; assay type: functional, organism-based; parameters: dose 6 mg/kg
How it was run: (§3)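 Diet-induced obese rats were dosed orally twice daily for 14 days at 2, 6 or 20 mpk. Vehicle and orally dosed positive-control groups were included. Body weight was recorded daily and expressed as change in grams.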

Melanocortin receptor 4 [6] = biological target: T1, Melanocortin receptor 4; experiment: Agonist activity at human MC4R expressed in CHO cells assessed as increase of alpha-MSH-stimulated cAMP release pretreated for 10 mins before alpha-MSH challenge measured after 40 mins relative to alpha-MSH; assay type: functional, cell-based; how it was run: as §2
Rattus norvegicus [7] = experiment: Antiobesity activity in wild type 14 days diet-induced obese rat model assessed as reduction in body weight at 20 mg/kg, po BID; assay type: functional, organism-based; parameters: dose 20 mg/kg; how it was run: as §3
[8] = Agonist activity at human MC1bR expressed in CHO cells assessed as increase of alpha-MSH-stimulated cAMP release pretreated for 10 mins before alpha-MSH challenge measured after 40 mins; assay type: functional, cell-based; how it was run: as §2
Mus musculus [9] = experiment: Antiobesity activity in MC4R/3R knockout diet-induced obese mouse model assessed as reduction in body weight at 10 mg/kg, po; assay type: functional, organism-based; parameters: dose 10 mg/kg; how it was run: as §1
Mus musculus [10] = experiment: Antiobesity activity in wild type diet-induced obese mouse model assessed as reduction in body weight at 10 mg/kg, po; assay type: functional, organism-based; parameters: dose 10 mg/kg; how it was run: as §1
Rattus norvegicus [11] = experiment: Dose-normalized AUC in Sprague-Dawley rat at 1 mg/kg, iv and 4 mg/kg, po; assay type: ADME, organism-based; settings: in vivo
Melanocortin receptor 4 [12] = biological target: T1, Melanocortin receptor 4; experiment: Displacement of [125I]-NDP-R-MSH from human MC4R expressed in CHO cells after 1.5 hrs by scintillation counting; assay type: cell-based; how it was run: as §2
[13] = Half life in Sprague-Dawley rat at 1 mg/kg, iv and 4 mg/kg, po; assay type: ADME, organism-based; settings: in vivo
[14] = Clearance in Sprague-Dawley rat at 1 mg/kg, iv and 4 mg/kg, po; assay type: ADME, organism-based; settings: in vivo
[15] = Oral bioavailability in Sprague-Dawley rat at 4 mg/kg; assay type: ADME, organism-based; settings: in vivo
[16] = Volume of distribution at steady state in Sprague-Dawley rat at 1 mg/kg, iv and 4 mg/kg, po; assay type: ADME, organism-based; settings: in vivo, read-out: Vdss
Rattus norvegicus [17] = experiment: Antiobesity activity in wild type 14 days diet-induced obese rat model assessed as reduction in body weight at 10 mg/kg, po BID; assay type: functional, organism-based; parameters: dose 10 mg/kg

Chain of Melanocortin receptor 3 (P33033 whole entry): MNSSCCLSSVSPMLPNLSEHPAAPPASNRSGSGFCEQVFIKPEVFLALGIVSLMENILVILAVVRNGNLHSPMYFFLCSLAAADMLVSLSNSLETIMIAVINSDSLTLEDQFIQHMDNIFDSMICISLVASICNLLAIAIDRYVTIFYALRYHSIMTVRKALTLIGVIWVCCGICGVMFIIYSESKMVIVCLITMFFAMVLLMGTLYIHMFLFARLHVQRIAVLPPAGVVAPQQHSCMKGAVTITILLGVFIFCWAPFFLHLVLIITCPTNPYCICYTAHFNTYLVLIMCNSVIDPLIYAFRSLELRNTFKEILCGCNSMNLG

Question: Which EC50 (Melanocortin receptor 3) does the source give for `CC(=O)NC(C)(C)[C@@H]1CC2(CCN(C(=O)[C@@H]3CN(C(C)(C)C)C[C@H]3c3ccc(F)cc3F)CC2)c2cc(Cl)c(C)cc21` here?
Answer: Its EC50 is 1700 nM.

Question: What about the Activity (Mus musculus [1]) of the same compound?
Answer: Its Activity is “Active”.

Question: What about the Activity (Mus musculus [2]) of the same compound?
Answer: Its Activity is “inactive”.

Question: And the EC50 (Melanocortin receptor 4 [3])?
Answer: Its EC50 is 4.6 nM.

Question: What about the Activity [4] of the same compound?
Answer: Its Activity is 25%.

Question: And the Activity (Rattus norvegicus [5])?
Answer: Its Activity is “Active”.

Question: And the Activity (Melanocortin receptor 4 [6])?
Answer: The Activity was 109%.

Question: And the Activity (Rattus norvegicus [7])?
Answer: The Activity was “Active”.

Question: What about the EC50 [8] of the same compound?
Answer: Its EC50 is 1020 nM.

Question: And the Activity (Mus musculus [9])?
Answer: Its Activity is “inactive”.

Question: And the Activity (Mus musculus [10])?
Answer: The Activity was “Active”.

Question: For `CC(=O)N(C)C(C)(C)[C@@H]1CC2(CCN(C(=O)[C@@H]3CN(C(C)(C)C)C[C@H]3c3ccc(F)cc3F)CC2)c2cc(Cl)c(C)cc21`, which AUC/dose (Rattus norvegicus [11]) is on record?
Answer: Its AUC/dose is 0.83 µM·h/mg/kg.

Question: What about the IC50 (Melanocortin receptor 4 [12]) of the same compound?
Answer: Its IC50 is 8.5 nM.

Question: And the EC50 (Melanocortin receptor 4 [3])?
Answer: The EC50 was 2.1 nM.

Question: What about the Activity [4] of the same compound?
Answer: Its Activity is 35%.

Question: And the half-life [13]?
Answer: Its half-life is 15.1 h.

Question: What about the clearance [14] of the same compound?
Answer: The clearance was 9.1 mL/min/kg.

Question: And the Activity (Melanocortin receptor 4 [6])?
Answer: The Activity was 112%.

Question: What about the bioavailability [15] of the same compound?
Answer: The bioavailability was 22%.

Question: What about the EC50 [8] of the same compound?
Answer: Its EC50 is 494 nM.

Question: And the Vd [16]?
Answer: The Vd was 10.4 L/kg.

Question: Which results are given for `CC[C@H](NC(C)=O)c1cc(Cl)ccc1C1CCN(C(=O)[C@@H]2CN(C(C)(C)C)C[C@H]2c2ccc(F)cc2F)CC1`?
Answer: Activity (Rattus norvegicus [17]): Active; Activity (Melanocortin receptor 4 [6]): 97%

Question: With `Cc1cc2c(cc1Cl)C1(CCN(C(=O)[C@@H]3CN(C(C)(C)C)C[C@H]3c3ccc(F)cc3F)CC1)C[C@@H]2C(C)(C)C(=O)N(C)C` as the compound, how does the AUC/dose (Rattus norvegicus [11]) read?
Answer: The AUC/dose was 0.39 µM·h/mg/kg.

Question: What about the IC50 (Melanocortin receptor 4 [12]) of the same compound?
Answer: The IC50 was 0.71 nM.

Question: What about the EC50 (Melanocortin receptor 4 [3]) of the same compound?
Answer: The EC50 was 0.87 nM.

Question: What about the Activity [4] of the same compound?
Answer: The Activity was 92%.

Question: And the half-life [13]?
Answer: Its half-life is 5.14 h.

Question: And the clearance [14]?
Answer: Its clearance is 17.2 mL/min/kg.

Question: What about the Activity (Melanocortin receptor 4 [6]) of the same compound?
Answer: The Activity was 108%.

Question: And the bioavailability [15]?
Answer: The bioavailability was 24%.

Question: What about the EC50 [8] of the same compound?
Answer: Its EC50 is 255 nM.

Question: What about the Vd [16] of the same compound?
Answer: Its Vd is 6.95 L/kg.
